Experiments:
[1] = system: K562; assay: Antiproliferative activity against human K562 cells at 10 uM after 48 hrs by trypan blue assay; format: functional; conditions: K562, 48 h, read-out: GI
[2] = system: K562; assay: Growth inhibition of human K562 cells after 48 hrs by trypan blue assay; format: functional, cell-based; conditions: K562, 48 h
[3] = system: CCRF-CEM; assay: Growth inhibition of human CCRF-CEM cells after 48 hrs by SRB assay; format: functional
Method in brief: (§1)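 NCI DTP panel cells grown in RPMI 1640 with 5% FBS and 2 mM L-glutamine, preincubated 24 h, then given five concentrations (10-fold or ½-log dilutions from DMSO stock) for 48 h at 37 °C. Cells fixed with TCA, stained with SRB, absorbance read at 515 nm, with time-zero plates as reference.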

[4] = system: HL-60; assay: Growth inhibition of human HL60 cells after 48 hrs by SRB assay; format: functional; conditions: HL-60, 48 h; method in brief: as §1
[5] = system: K562; assay: Growth inhibition of human K562 cells after 48 hrs by SRB assay; format: functional; conditions: K562, 48 h; method in brief: as §1
[6] = system: MOLT-4; assay: Growth inhibition of human MOLT4 cells after 48 hrs by SRB assay; format: functional; conditions: MOLT-4, 48 h; method in brief: as §1
[7] = system: A549; assay: Growth inhibition of human A549 cells after 48 hrs by SRB assay; format: functional; conditions: A549, 48 h; method in brief: as §1
[8] = system: EKVX; assay: Growth inhibition of human EKVX cells after 48 hrs by SRB assay; format: functional; method in brief: as §1
[9] = system: HOP-62; assay: Growth inhibition of human HOP62 cells after 48 hrs by SRB assay; format: functional; conditions: HOP-62, 48 h; method in brief: as §1
[10] = system: HOP-92; assay: Growth inhibition of human HOP92 cells after 48 hrs by SRB assay; format: functional; conditions: HOP-92, 48 h; method in brief: as §1
[11] = system: NCI-H226; assay: Growth inhibition of human NCI-H226 cells after 48 hrs by SRB assay; format: functional; conditions: NCI-H226, 48 h; method in brief: as §1
[12] = system: NCI-H23; assay: Growth inhibition of human NCI-H23 cells after 48 hrs by SRB assay; format: functional; conditions: NCI-H23, 48 h; method in brief: as §1
[13] = system: NCI-H460; assay: Growth inhibition of human NCI-H460 cells after 48 hrs by SRB assay; format: functional; conditions: NCI-H460, 48 h; method in brief: as §1
[14] = system: NCI-H522; assay: Growth inhibition of human NCI-H522 cells after 48 hrs by SRB assay; format: functional; conditions: NCI-H522, 48 h; method in brief: as §1
[15] = system: COLO 205; assay: Growth inhibition of human COLO205 cells after 48 hrs by SRB assay; format: functional; conditions: COLO 205, 48 h; method in brief: as §1
[16] = system: HCC 2998; assay: Growth inhibition of human HCC2998 cells after 48 hrs by SRB assay; format: functional; conditions: HCC 2998, 48 h; method in brief: as §1
[17] = system: HCT-116; assay: Growth inhibition of human HCT116 cells after 48 hrs by SRB assay; format: functional; conditions: HCT-116, 48 h; method in brief: as §1
[18] = system: HCT-15; assay: Growth inhibition of human HCT15 cells after 48 hrs by SRB assay; format: functional; conditions: HCT-15, 48 h; method in brief: as §1
[19] = system: HT-29; assay: Growth inhibition of human HT-29 cells after 48 hrs by SRB assay; format: functional; conditions: HT-29, 48 h; method in brief: as §1
[20] = system: KM12; assay: Growth inhibition of human KM12 cells after 48 hrs by SRB assay; format: functional; conditions: KM12, 48 h; method in brief: as §1
[21] = system: SW-620; assay: Growth inhibition of human SW620 cells after 48 hrs by SRB assay; format: functional; conditions: SW-620, 48 h
Method in brief: (§2)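 Run by the NCI Developmental Therapeutics Program: cells in RPMI 1640 with 5% FBS and 2 mM L-glutamine, plated at 5000–40,000 cells/well and grown 24 h before dosing. Drug (DMSO stock) given at five concentrations for 48 h at 37 °C, 5% CO2. Adherent cells fixed with cold TCA, stained with 0.4% SRB and read at 515 nm. GI50, TGI and LC50 taken from the time-zero, control and treated absorbances.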

[22] = system: SF-268; assay: Growth inhibition of human SF268 cells after 48 hrs by SRB assay; format: functional; conditions: SF-268, 48 h; method in brief: as §1
[23] = system: SF-295; assay: Growth inhibition of human SF295 cells after 48 hrs by SRB assay; format: functional; conditions: SF-295, 48 h; method in brief: as §1
[24] = system: SF-539; assay: Growth inhibition of human SF539 cells after 48 hrs by SRB assay; format: functional; conditions: SF-539, 48 h; method in brief: as §1
[25] = system: SNB-19; assay: Growth inhibition of human SNB19 cells after 48 hrs by SRB assay; format: functional; conditions: SNB-19, 48 h; method in brief: as §2
[26] = system: SNB-75; assay: Growth inhibition of human SNB75 cells after 48 hrs by SRB assay; format: functional; conditions: SNB-75, 48 h; method in brief: as §2
[27] = system: U-251; assay: Growth inhibition of human U251 cells after 48 hrs by SRB assay; format: functional; conditions: U-251, 48 h; method in brief: as §2
[28] = system: LOX IMVI; assay: Growth inhibition of human LOXIMVI cells after 48 hrs by SRB assay; format: functional; method in brief: as §1
[29] = system: Malme-3M; assay: Growth inhibition of human MALME-3M cells after 48 hrs by SRB assay; format: functional; method in brief: as §1
[30] = system: M14; assay: Growth inhibition of human M14 cells after 48 hrs by SRB assay; format: functional; conditions: M14, 48 h; method in brief: as §1
[31] = system: MDA-MB-435; assay: Growth inhibition of human MDA-MB-435 cells after 48 hrs by SRB assay; format: functional; conditions: MDA-MB-435, 48 h; method in brief: as §1
[32] = system: SK-MEL-2; assay: Growth inhibition of human SK-MEL-2 cells after 48 hrs by SRB assay; format: functional; conditions: SK-MEL-2, 48 h; method in brief: as §2
[33] = system: SK-MEL-28; assay: Growth inhibition of human SK-MEL-28 cells after 48 hrs by SRB assay; format: functional; conditions: SK-MEL-28, 48 h; method in brief: as §2
[34] = system: SK-MEL-5; assay: Growth inhibition of human SK-MEL-5 cells after 48 hrs by SRB assay; format: functional; conditions: SK-MEL-5, 48 h; method in brief: as §2
[35] = system: UACC-257; assay: Growth inhibition of human UACC257 cells after 48 hrs by SRB assay; format: functional; conditions: UACC-257, 48 h; method in brief: as §2
[36] = system: UACC-62; assay: Growth inhibition of human UACC62 cells after 48 hrs by SRB assay; format: functional; conditions: UACC-62, 48 h; method in brief: as §2
[37] = system: IGROV-1; assay: Growth inhibition of human IGROV1 cells after 48 hrs by SRB assay; format: functional; conditions: IGROV-1, 48 h; method in brief: as §1
[38] = system: OVCAR-3; assay: Growth inhibition of human OVCAR3 cells after 48 hrs by SRB assay; format: functional; conditions: OVCAR-3, 48 h; method in brief: as §1
[39] = system: OVCAR-4; assay: Growth inhibition of human OVCAR4 cells after 48 hrs by SRB assay; format: functional; conditions: OVCAR-4, 48 h; method in brief: as §1
[40] = system: OVCAR-5; assay: Growth inhibition of human OVCAR5 cells after 48 hrs by SRB assay; format: functional; conditions: OVCAR-5, 48 h; method in brief: as §1
[41] = system: OVCAR-8; assay: Growth inhibition of human OVCAR8 cells after 48 hrs by SRB assay; format: functional; conditions: OVCAR-8, 48 h; method in brief: as §1
[42] = system: NCI/ADR-RES; assay: Growth inhibition of human NCI/ADR-RES cells after 48 hrs by SRB assay; format: functional; method in brief: as §1
[43] = system: SK-OV-3; assay: Growth inhibition of human SKOV3 cells after 48 hrs by SRB assay; format: functional; conditions: SK-OV-3, 48 h; method in brief: as §2
[44] = system: 786-0; assay: Growth inhibition of human 786-0 cells after 48 hrs by SRB assay; format: functional; conditions: 786-0, 48 h; method in brief: as §1
[45] = system: A498; assay: Growth inhibition of human A498 cells after 48 hrs by SRB assay; format: functional; conditions: A498, 48 h; method in brief: as §1
[46] = system: ACHN; assay: Growth inhibition of human ACHN cells after 48 hrs by SRB assay; format: functional; method in brief: as §1
[47] = system: CAKI-1; assay: Growth inhibition of human Caki1 cells after 48 hrs by SRB assay; format: functional; conditions: CAKI-1, 48 h; method in brief: as §1
[48] = system: SN12C; assay: Growth inhibition of human SN12C cells after 48 hrs by SRB assay; format: functional; method in brief: as §2
[49] = system: TK-10; assay: Growth inhibition of human TK10 cells after 48 hrs by SRB assay; format: functional; conditions: TK-10, 48 h; method in brief: as §2
[50] = system: UO-31; assay: Growth inhibition of human UO31 cells after 48 hrs by SRB assay; format: functional; conditions: UO-31, 48 h; method in brief: as §2
[51] = system: PC-3; assay: Growth inhibition of human PC3 cells after 48 hrs by SRB assay; format: functional; conditions: PC-3, 48 h; method in brief: as §1
[52] = system: DU-145; assay: Growth inhibition of human DU145 cells after 48 hrs by SRB assay; format: functional; conditions: DU-145, 48 h; method in brief: as §1
[53] = system: MCF7; assay: Growth inhibition of human MCF7 cells after 48 hrs by SRB assay; format: functional; conditions: MCF7, 48 h; method in brief: as §1
[54] = system: MDA-MB-231; assay: Growth inhibition of human MDA-MB-231 cells after 48 hrs by SRB assay; format: functional; conditions: MDA-MB-231, 48 h; method in brief: as §1
[55] = Growth inhibition of human Hs 578T cells after 48 hrs by SRB assay; format: functional; method in brief: as §1
[56] = system: BT-549; assay: Growth inhibition of human BT549 cells after 48 hrs by SRB assay; format: functional; conditions: BT-549, 48 h; method in brief: as §1
[57] = system: T47D; assay: Growth inhibition of human T47D cells after 48 hrs by SRB assay; format: functional; method in brief: as §2
[58] = system: MDA-MB-468; assay: Growth inhibition of human MDA-MB-468 cells after 48 hrs by SRB assay; format: functional; conditions: MDA-MB-468, 48 h; method in brief: as §1

Cc1ccc(NC(=O)/C=C/c2ccccc2)c(C(N)=O)c1
inhibition of growth at 10 µM [1]: 65.4%
IC50 [2]: 5.5 µM
GI50 [3]: 2.36 µM
GI50 [4]: 1.77 µM
GI50 [5]: 1.11 µM
GI50 [6]: 3.56 µM
GI50 [7]: 5.81 µM
GI50 [8]: 5.18 µM
GI50 [9]: 7.74 µM
GI50 [10]: 11.4 µM
GI50 [11]: 7.28 µM
GI50 [12]: 3.38 µM
GI50 [13]: 3.59 µM
GI50 [14]: 2.83 µM
GI50 [15]: 1.84 µM
GI50 [16]: 6.45 µM
GI50 [17]: 3.2 µM
GI50 [18]: 3.77 µM
GI50 [19]: 2.31 µM
GI50 [20]: 2.94 µM
GI50 [21]: 3.3 µM
GI50 [22]: 10.9 µM
GI50 [23]: 3.14 µM
GI50 [24]: 2.05 µM
GI50 [25]: 5.69 µM
GI50 [26]: 3.18 µM
GI50 [27]: 4.13 µM
GI50 [28]: 7.65 µM
GI50 [29]: 7.59 µM
GI50 [30]: 2.35 µM
GI50 [31]: 0.66 µM
GI50 [32]: 4.75 µM
GI50 [33]: 5.24 µM
GI50 [34]: 1.01 µM
GI50 [35]: 17 µM
GI50 [36]: 3.77 µM
GI50 [37]: 4.37 µM
GI50 [38]: 2.18 µM
GI50 [39]: 11.4 µM
GI50 [40]: 8.2 µM
GI50 [41]: 7.49 µM
GI50 [42]: 2.79 µM
GI50 [43]: 2.79 µM
GI50 [44]: 4 µM
GI50 [45]: 5.56 µM
GI50 [46]: 13.5 µM
GI50 [47]: 8.92 µM
GI50 [48]: 9.63 µM
GI50 [49]: 25.8 µM
GI50 [50]: 9.62 µM
GI50 [51]: 3.97 µM
GI50 [52]: 3.66 µM
GI50 [53]: 3.48 µM
GI50 [54]: 7.26 µM
GI50 [55]: 1.94 µM
GI50 [56]: 4.88 µM
GI50 [57]: 4.2 µM
GI50 [58]: 3.12 µM
